Source: ChEMBL document CHEMBL4513216, “Probing the Open Global Health Chemical Diversity Library for Multistage-Active Starting Points for Next-Generation Antimalarials” (ACS Infect Dis, 2020)

Assay: Toxicity liver stage against HepG2, at 10uM
Format: cell-based
Design: test concentration 10 uM, cell line HepG2-A16-CD81EGFP
Settings: human, HepG2-A16-CD81EGFP cells; read-out: INHIBITION
Summary of the method: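 Uninfected HepG2-A16-CD81EGFP cells, 3 × 10^3 per well, 1536-well, plated on prespotted compound at 10 μM final, parasite-free screening media added to match infected plates; puromycin 10 μM positive, DMSO 0.5% negative; run in parallel with 48 h PbLuc assay at 37 °C, 5% CO2; viability by CellTiter-Glo luminescence, normalized to controls.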

| SMILES | cytotoxicity at 10 µM [%] |
| --- | --- |
| Cc1c(C(C)Nc2ncnc3sccc23)cnn1C (configuration not stated) | 40.1 |
| c1ccc2c(Cc3nnc([C@H]4CCN(C5CCOCC5)C4)o3)c[nH]c2c1 | 2.9 |
| COCCN1CCc2nc(SCc3ccc(F)cc3)[nH]c(=O)c2C1 | -2.33 |
| CCOc1ccc(C(=O)Nc2c(C)nc3ccccn3c2=O)cc1 | 11.9 |
| O=c1c(NCCNCCO)c(N2CCN(c3ccccc3)CC2)c1=O | -7.76 |
| COCCN(Cc1ccoc1)C(=O)CSc1ccc(F)cc1 | 1.04 |
| CCS(=O)(=O)N1CCC2(CCCN(c3ncc(F)cn3)C2)C1 (configuration not stated) | 10.3 |
| CS(=O)(=O)N1CCCCC12CCN(c1nncs1)CC2 | 10.6 |
| O=C(NC1CCCC1)c1cc2c(s1)CCN2C(=O)c1ccccc1 | 6.55 |
| COc1ccc(-c2cnc(NC(C)=O)[nH]2)cc1 | -0.825 |
| COc1cccc(CN2CCCCCC2c2cccc(C)c2)c1O (configuration not stated) | 7.6 |
| CC(Cn1cc(Br)cn1)C(=O)Nc1ccc(Cl)cn1 (configuration not stated) | 34 |
| CCN1CC(Oc2ccc(Cl)cc2)=NC(SCC(=O)c2ccccc2)=N1 | 0.515 |
| O=C1CNc2ncnc(N3CCN(Cc4cccc(F)c4)CC3)c2N1 | 7.88 |
| CN(C)CCNC(=O)CCn1ncc2c(Cl)cccc21 | 5.92 |
| COCCNC(=O)CCn1ncc2c(Cl)cccc21 | 10.5 |
| Cc1c(Cl)c(C(=O)NN2CCOCC2)nn1C | 7.47 |
| Cc1nc(C(=O)N2CCOCC2)cc(N2CCC(C(N)=O)CC2)n1 | 1.82 |
| O=C1CCC(c2nc(C3CCNCC3)no2)N1 (configuration not stated) | -3.96 |
| Cc1ncc(CN2CC[C@@](C)(O)[C@H](Oc3cccc(F)c3)C2)cn1 | -13.4 |
| CC(C)(N)C(=O)N1CCC(c2nccnc2Oc2cccc(F)c2)CC1 | -13.2 |
| CCn1cc(C(=O)N2CCCC(c3nccs3)C2)cn1 (configuration not stated) | -4.19 |
| CS(=O)(=O)N1CC2(CCN(C3COC3)C2)Cc2ccccc21 (configuration not stated) | 11.9 |

| SMILES | cytotoxicity at 10 µM [%] |
| --- | --- |
| CCn1cnnc1CNC(=O)c1ccc(Br)cc1F | -18.2 |
| CC(C)(C)c1cn2c(n1)C(CNCc1ccccn1)CCC2 (configuration not stated) | -9.5 |
| CC(CCc1cccc(F)c1)NC(=O)NCc1ncnn1C (configuration not stated) | 12.2 |
| CCC(=O)N1CCCN(Cn2nc(C)c(Br)c2C)CC1 | 6.1 |
| N#Cc1cc(C(F)(F)F)ccc1NCC1CCS(=O)(=O)CC1 | 10.2 |
| O=C(CN1CCCS1(=O)=O)Nc1cccc(COC2CCCCC2)c1 | 0.568 |
| CC(C)OCCN1CCC(Nc2ncccn2)CC1 | -1 |
| Cc1cc(C(=O)N2CCN(C(=O)CCC3CCCCC3)CC2)n(C)n1 | -3.06 |
| COc1ccc(C)cc1CCNS(=O)(=O)c1ccc2c(c1)CCC(=O)N2 | -45.5 |
| CC(C)SCc1cccc(NC(=O)NCCc2nnc[nH]2)c1 | -46.1 |
| COc1ccc(Oc2ncccc2NC(=O)N2CCOCC2)cc1 | 9.11 |
| Cc1nc(CCCNC(=O)Nc2ccc(F)cc2F)n[nH]1 | -2.9 |
| Cc1cccc(-c2noc(Cn3nc(C(N)=O)ccc3=O)n2)c1 | -1.15 |
| Cc1ccc(CNc2cc3c(cc2Cl)NC(=O)CO3)cc1C | 0.651 |
| Cn1ccc2c(C(=O)NCCCN3CCCC3)cccc21 | -18.3 |
| Cc1nc(CCNC(=O)NCC(c2ccco2)N(C)C)cs1 (configuration not stated) | 7.26 |
| CC1CCN(CCNC(=O)Nc2ccc(F)cc2Cl)CC1 | 4.68 |
| O=C(CN1CCC(C(=O)c2cc(F)ccc2F)CC1)NC1CC1 | -6.04 |
| CCc1n[nH]c(C2CN(C(=O)CCCn3cccn3)CCO2)n1 (configuration not stated) | -6.69 |
| Cc1cc(N2CCC(N(C)C(=O)c3ccccc3F)CC2)nc(C)n1 | 25.5 |
| Cc1cnc(CNc2ccccc2CN(C)C(=O)c2cccs2)o1 | -3.83 |
| CN(C)c1nccc(N(C)Cc2nc3ccccc3n2C)n1 | 0.482 |
| CSCC(C)(O)CNc1cccc(F)c1C#N (configuration not stated) | 0.462 |

| SMILES | cytotoxicity at 10 µM [%] |
| --- | --- |
| COCC(C)(C#N)NC(=O)c1cn(-c2cccc(Cl)c2F)nn1 (configuration not stated) | 0.472 |
| COc1cc(NC(=O)N2CCCC2c2nncn2C)ccc1Br (configuration not stated) | 5.67 |
| O=C(NCCCn1cncn1)c1ccc(-c2ccco2)[nH]c1=O | 2.87 |
| CCN1CCN(C(=O)Cc2ccc(S(=O)(=O)C(F)F)cc2)CC1 | -6.43 |
| Cc1cc(C)n(Cc2cccc(C(=O)N(CCC#N)CCC#N)c2)n1 | 13.1 |
| Cc1c(C(=O)NS(=O)(=O)c2ccc(F)cc2)cnn1CC(C)C | -6.63 |
| COCCN(CCOC)S(=O)(=O)N(C)Cc1ccncc1 | 8.07 |
| O=C(CN1CCCC(c2ccn[nH]2)C1)Nc1nncs1 (configuration not stated) | -43.9 |
| CN(Cc1ccc(Cl)c(F)c1)C(=O)CCc1ccncc1 | 3.31 |
| Cc1oncc1C(=O)N1CC[C@H]2[C@@H]1CCC(=O)N2CC1CCOCC1 | 4.33 |
| CC(C)n1c2ccccc2c2c1cc(C(=O)NCCO)n2C(=O)N(C)C | -93.8 |
| COCCn1c2c(ccc1=O)CC(NCc1cnn(C)c1)CC2 (configuration not stated) | -103 |
| Cn1cc(C[C@H]2[C@H](N3CCOCC3)CCN2C(=O)c2ccc[nH]2)cn1 | -75 |
| C[C@@H]1C[C@@H]2CCN(Cc3ccccn3)C[C@H]2O1 | -75.9 |
| Fc1cnc(N2CCCC3(CCN(Cc4nccs4)C3)C2)nc1 (configuration not stated) | -67.9 |
| O=C1CC(NCc2cnc(C3CCCCC3)nc2)CN1c1ccccc1 (configuration not stated) | -6.8 |
| Cc1nc(CN2CCCC(CCc3ccc(F)c(F)c3)C2)c[nH]1 (configuration not stated) | -10.4 |
| COCc1cn(C2CCN(CCC(C)c3ccccc3)CC2)nn1 (configuration not stated) | 6.39 |
| Cc1ccc(-n2cc(CN3CCOCC3)c(-c3cccc(C)c3)n2)cc1 | -0.906 |
| Cc1ccc(N2CCCC(c3[nH]ncc3-c3ccccc3)C2)nn1 (configuration not stated) | 2.51 |
| COCc1ncc(CN2CCC(Oc3ccc(OC)cc3)CC2)cn1 | -5.72 |
| CCn1cc(CN2CCN(Cc3cccc(OC)c3)C(=O)C2)cc1C#N | 2.96 |
| CC(C)c1cc(C(=O)N2CCCC2c2nc(-c3ccccc3)no2)[nH]n1 (configuration not stated) | -4.5 |

| SMILES | cytotoxicity at 10 µM [%] |
| --- | --- |
| COCCC1(CO)CCCN(C(=O)c2cccnc2O)C1 (configuration not stated) | -50.7 |
| O=C(c1cnc[nH]1)N1CCC(Oc2cccnc2)CC1 | 6.87 |
| CCc1c(O)nc(SCC(=O)Nc2ccccc2)n(C(C)CC)c1=O (configuration not stated) | 0.585 |
| COCCN1CCN(Cc2nccs2)[C@H]2CS(=O)(=O)C[C@H]21 | -1.82 |
| COc1cccc(C2CCN2C(=O)c2cc(C(C)C)on2)c1 (configuration not stated) | -2.96 |
| Cc1ncc(CN2CCC3(CC2)CC(=O)N(C)C3)cn1 | 9.8 |
| CCOc1cccc(C2CC(=O)NCc3nc(N4CCCC4)sc32)c1 (configuration not stated) | -2.53 |
| COc1cccc(OCCCc2cc(C#N)ccn2)c1 | -9.72 |
| COc1cccc(OC2CN(C(=O)CCn3cnnn3)C2)c1 | -0.0726 |
| O=C(O)CC1COCCN1CCCc1ccccc1 (configuration not stated) | -0.541 |
| Cc1nc(-c2cccnc2)ncc1C(=O)N1CCCCC(N)C1 (configuration not stated) | 7.57 |
| O=c1[nH]c2cc3c(cc2cc1CN1CCCC1c1ccccn1)CCC3 (configuration not stated) | -2.11 |
| Cc1ccc(C(=O)N2CCC(n3cc(CO)nn3)CC2)cn1 | -1.72 |
| Cc1ccc(OCC2CCCN(C(=O)CN3CCOCC3)C2)cc1 (configuration not stated) | -25.6 |
| COc1coc(CN2CCCC(CCc3c(F)cccc3F)C2)cc1=O (configuration not stated) | 1.18 |
| CNS(=O)(=O)c1cc(C)c2[nH]c(=O)cc(C)c2c1 | -7.76 |
| Cc1nc(N2C[C@H]3CNC[C@H]3C2)c2sccc2n1 | 9.26 |
| NC(=O)C1CCN(C(=O)c2cc(S(=O)(=O)N3CCCC3)cs2)CC1 | -43.9 |
| Cn1ccc(C2CCCCN2C(=O)c2cccc(-n3cccn3)c2)n1 (configuration not stated) | -0.874 |
| COc1ccc2c(c1)OCC(Cc1cnc(N)c(C)c1)C2 (configuration not stated) | -1.23 |
| Cc1ccc(N2CCC(C(O)c3cccs3)CC2)nn1 (configuration not stated) | -49.1 |
| Nc1nccc(N[C@H]2CN(CC(=O)NC3CCCCC3)C[C@@H]2C2CC2)n1 | -0.208 |
| COCCN1CC2(CCCN(C(=O)NCCc3cccs3)C2)CCC1=O (configuration not stated) | -8.14 |

| SMILES | cytotoxicity at 10 µM [%] |
| --- | --- |
| CCNC(=O)C1CCN(c2cc(-c3ccccc3)nc3cc(C)nn23)C1 (configuration not stated) | -2.97 |
| Cc1c(O)oc(-c2ccc(Br)cc2)nc1=O | -1.56 |
| c1cnnc(N2CCCC(NCc3nc(-c4ccco4)no3)C2)c1 (configuration not stated) | -20 |
| CS(=O)(=O)c1cccc(C(=O)NCCCN2CCc3ccccc3C2)c1 | -12.1 |
| Cc1ccc(NC2CCN(C(=O)c3ccc(F)cc3Cl)CC2)nn1 | -14.1 |
| Cc1cccc(OCCC(=O)N2CCCN(CC(N)=O)CC2)c1C | -7.28 |
| CC1CN(Cc2noc(C3CC3)n2)CCN1Cc1nccn1C (configuration not stated) | -10 |
| Cc1cccc(C)c1OCCC(=O)N1CCC(c2nncn2C)CC1 | -12 |
| CCN(CCc1ccccc1)Cn1nc(C)c2c(C)onc2c1=O | -5.18 |
| CCn1cc(NC(=O)CCc2ccc3c(c2)OCCCO3)cn1 | -9.26 |
| CN(C)C(=O)c1cn[nH]c1C1CCCN1Cc1nccn1C (configuration not stated) | -1.08 |
| Cc1nc(NCc2ccco2)nc2c1COCC21CCNC1 (configuration not stated) | 10.3 |
| COC[C@@]12CCC[C@@H]1CN(C(=O)CN(C)C)C2 | 4.84 |
| c1cncc(OCc2noc3c2CN(Cc2ccsc2)CC3)c1 | 4.76 |
| COc1ccccc1OCC(=O)N1C[C@@H]2CN(C)CCO[C@@H]2C1 | -2.94 |
| CC(C)n1cnc2c(-c3cccnc3)nc(C3CCNCC3)cc21 | -114 |
| CC(C)CS(=O)(=O)N1CCC2(CN(c3cccc(F)c3)C(=O)CN2C)C1 (configuration not stated) | -75.2 |
| O=C(c1ccc(F)cc1)N1C[C@@H]2COC[C@]2(COc2cccnc2)C1 | -100 |
| CCN(C)c1ncnc2c1CCN(CC1CCOC1)CC2 (configuration not stated) | -79.3 |
| CC(C)(CO)Nc1cc(-c2cn[nH]c2)ncn1 | -1.44 |
